The values that follow come from ChEMBL document CHEMBL4823293, “Fragment-based lead discovery to identify novel inhibitors that target the ATP binding site of pyruvate dehydrogenase kinases” (Bioorg Med Chem, 2021).

In assay [1] the target is T1, [Pyruvate dehydrogenase (acetyl-transferring)] kinase isozyme 2, mitochondrial (Homo sapiens, UniProt Q15119). Description: Inhibition of human PDHK2 assessed as reduction in acetyl-coenzymeA formation by RapidFire mass spectrometry. The procedure, abridged: (§1)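 PDHK reaction read through downstream PDH product. Reaction mix diluted 25-fold in 0.1% formic acid. Acetyl-CoA captured on graphitic carbon SPE (5 mM ammonium acetate pH 10.0), eluted with buffer/acetonitrile/acetone 50:25:25. […] MRM at 808/79 and 808/408; peak AUC quantified, ATP signal confirming each injection.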

Assay [2] concerns the target T2, [Pyruvate dehydrogenase (acetyl-transferring)] kinase isozyme 4, mitochondrial (Homo sapiens, UniProt Q16654). The assay can be described thus: Inhibition of human PDHK4 assessed as reduction in acetyl-coenzymeA formation by RapidFire mass spectrometry. The procedure, abridged: as §1
Target sequence in this assay (Q16654 whole entry): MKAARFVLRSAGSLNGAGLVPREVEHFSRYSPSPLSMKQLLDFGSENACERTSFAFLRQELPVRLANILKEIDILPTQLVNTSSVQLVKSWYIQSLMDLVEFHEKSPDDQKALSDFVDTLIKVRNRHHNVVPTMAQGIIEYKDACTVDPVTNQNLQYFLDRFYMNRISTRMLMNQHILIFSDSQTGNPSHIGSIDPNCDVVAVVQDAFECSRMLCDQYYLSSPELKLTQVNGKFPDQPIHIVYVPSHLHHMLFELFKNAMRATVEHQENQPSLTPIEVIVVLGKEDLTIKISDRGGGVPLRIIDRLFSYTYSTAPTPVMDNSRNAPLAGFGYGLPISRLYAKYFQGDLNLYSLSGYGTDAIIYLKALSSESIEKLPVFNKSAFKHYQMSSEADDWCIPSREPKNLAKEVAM
The target of assay [3] is T2, [Pyruvate dehydrogenase (acetyl-transferring)] kinase isozyme 4, mitochondrial. The assay can be described thus: Inhibition of human PDHK4 assessed as reduction in acetyl-coenzymeA formation at IC50 by RapidFire mass spectrometry relative to control. The method in brief: as §1
Target sequence in this assay (Q16654 whole entry, looked up): as the sequence (Q16654 whole entry) above
Assay [4] concerns the target T1, [Pyruvate dehydrogenase (acetyl-transferring)] kinase isozyme 2, mitochondrial. Description: Inhibition of human PDHK2 co-complexed with porcine PDH using sodium pyruvate, coenzymeA and NAD as substrate preincubated with enzyme complex for 45 mins followed by ATP addition and then later incubated with substrate for 90 mins by absorption spectrophotometric assay.

The target in assay [5] is T2, [Pyruvate dehydrogenase (acetyl-transferring)] kinase isozyme 4, mitochondrial. Description: Inhibition of human PDHK4 co-complexed with porcine PDH using sodium pyruvate, coenzymeA and NAD as substrate preincubated with enzyme complex for 45 mins followed by ATP addition and then later incubated with substrate for 90 mins by absorption spectrophotometric assay.
Target sequence in this assay (Q16654 whole entry): as above
The target of assay [6] is [Pyruvate dehydrogenase (acetyl-transferring)] kinase isozyme 1, mitochondrial (Homo sapiens, UniProt Q15118). Description: Inhibition of human PDHK1 co-complexed with porcine PDH using sodium pyruvate, coenzymeA and NAD as substrate preincubated with enzyme complex for 45 mins followed by ATP addition and then later incubated with substrate for 90 mins by absorption spectrophotometric assay. The procedure, abridged:
(§2)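 Recombinant human PDHK mixed with porcine PDH complex, held overnight at 4 °C to form PDH/PDHK complex. Inhibitor plus 0.3 or 10 µM ATP, 45 min at room temperature. Then 5.0 mM CoA, 5.0 mM pyruvate, 12 mM NAD added, 90 min at room temperature. NADH A340 taken before and after; IC50 from Hill-type curve fit against 0% and 100% activity controls.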

In assay [7] the target is [Pyruvate dehydrogenase (acetyl-transferring)] kinase isozyme 3, mitochondrial (Homo sapiens, UniProt Q15120). Description: Inhibition of human PDHK3 co-complexed with porcine PDH using sodium pyruvate, coenzymeA and NAD as substrate preincubated with enzyme complex for 45 mins followed by ATP addition and then later incubated with substrate for 90 mins by absorption spectrophotometric assay. The method in brief: as §2

Assay [8] concerns the target Heat shock protein HSP90 (Homo sapiens) (UniProt P07900+P08238). The assay can be described thus: Inhibition of HSP90 (unknown origin) at 30 uM using labelled geldanamycin by fluorescence polarization assay. Format: protein assay. The procedure, abridged:
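Competitive fluorescence polarization with labelled geldanamycin probe, run as a commercial HSP90 assay kit; read as percent inhibition at a single concentration.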

Assay [9] deals with T3, Branched-chain alpha-ketoacid dehydrogenase kinase (Homo sapiens, UniProt O14874). The assay can be described thus: Inhibition of human recombinant BCKDK at 500 uM incubated for 60 mins by ADP-Glo kinase assay. The method in brief:
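Human recombinant BCKDK with inhibitor and 0.2 µM ATP, 60 min at 37 °C. ADP-Glo reagent 40 min at room temperature to stop and deplete ATP, then detection reagent 40 min to convert ADP to ATP; luminescence read.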

Assay [10] concerns the target Serine/threonine-protein kinase mTOR (Homo sapiens) (UniProt P42345). Description: Inhibition of human partial length wild type mTOR (L1382 to W2549 residues) expressed in mammalian expression system at 10 uM by KINOMEscan analysis. The procedure, abridged:
(§3)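 Competition-binding KINOMEscan service panel of 59 kinases; percent inhibition at 10 µM.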

In assay [11] the target is Microtubule-associated serine/threonine-protein kinase 1 (Homo sapiens) (UniProt Q9Y2H9). The assay can be described thus: Inhibition of human partial length wild type MAST1 (S346 to V730 residues) expressed in mammalian expression system at 10 uM by KINOMEscan analysis. The method in brief:
as §3

Assay [12] has as its target T3, Branched-chain alpha-ketoacid dehydrogenase kinase. Description: Inhibition of human recombinant BCKDK incubated for 60 mins by ADP-Glo kinase assay.

Molecules are shown by their SMILES.

Chain of Microtubule-associated serine/threonine-protein kinase 1 (Homo sapiens) (Q9Y2H9 whole entry, looked up, the tested form may be a part): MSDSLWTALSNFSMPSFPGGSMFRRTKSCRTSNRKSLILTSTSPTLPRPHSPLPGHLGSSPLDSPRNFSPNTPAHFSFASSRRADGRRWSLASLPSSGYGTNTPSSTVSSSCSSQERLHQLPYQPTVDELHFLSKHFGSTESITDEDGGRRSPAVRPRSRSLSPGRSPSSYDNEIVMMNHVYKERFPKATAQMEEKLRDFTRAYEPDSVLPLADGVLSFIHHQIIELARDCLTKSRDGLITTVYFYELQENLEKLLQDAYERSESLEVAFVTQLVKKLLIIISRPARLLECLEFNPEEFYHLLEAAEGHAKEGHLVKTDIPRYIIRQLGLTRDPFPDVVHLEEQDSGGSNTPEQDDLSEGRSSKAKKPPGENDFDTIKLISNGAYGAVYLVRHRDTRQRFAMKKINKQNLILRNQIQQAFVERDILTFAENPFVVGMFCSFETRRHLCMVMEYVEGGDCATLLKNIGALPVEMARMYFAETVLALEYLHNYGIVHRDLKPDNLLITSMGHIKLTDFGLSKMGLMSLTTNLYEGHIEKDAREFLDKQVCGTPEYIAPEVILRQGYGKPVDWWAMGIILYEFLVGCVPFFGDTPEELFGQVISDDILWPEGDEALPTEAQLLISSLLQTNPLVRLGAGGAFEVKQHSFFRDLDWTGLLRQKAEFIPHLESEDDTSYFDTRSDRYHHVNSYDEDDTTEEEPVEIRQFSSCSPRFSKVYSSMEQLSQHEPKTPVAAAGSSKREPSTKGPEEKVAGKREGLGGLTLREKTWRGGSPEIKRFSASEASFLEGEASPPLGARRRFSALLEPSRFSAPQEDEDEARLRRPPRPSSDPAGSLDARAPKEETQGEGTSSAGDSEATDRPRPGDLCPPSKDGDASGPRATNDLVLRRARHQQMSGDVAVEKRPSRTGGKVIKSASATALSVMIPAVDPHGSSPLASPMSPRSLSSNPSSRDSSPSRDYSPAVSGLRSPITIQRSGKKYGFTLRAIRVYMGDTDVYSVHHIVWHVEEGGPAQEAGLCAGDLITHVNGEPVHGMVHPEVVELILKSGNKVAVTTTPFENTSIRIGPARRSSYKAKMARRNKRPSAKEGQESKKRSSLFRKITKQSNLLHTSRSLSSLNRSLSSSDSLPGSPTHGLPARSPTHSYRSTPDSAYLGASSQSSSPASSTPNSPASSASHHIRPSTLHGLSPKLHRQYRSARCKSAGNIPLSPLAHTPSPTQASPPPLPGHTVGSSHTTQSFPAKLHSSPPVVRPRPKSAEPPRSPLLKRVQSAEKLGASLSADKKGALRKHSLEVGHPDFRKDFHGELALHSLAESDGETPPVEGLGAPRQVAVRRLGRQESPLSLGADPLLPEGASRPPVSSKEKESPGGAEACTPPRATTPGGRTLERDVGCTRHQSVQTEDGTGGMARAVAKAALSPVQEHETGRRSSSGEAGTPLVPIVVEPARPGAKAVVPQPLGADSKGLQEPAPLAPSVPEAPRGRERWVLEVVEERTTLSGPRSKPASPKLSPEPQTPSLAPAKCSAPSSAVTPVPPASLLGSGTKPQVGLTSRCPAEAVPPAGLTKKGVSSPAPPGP
Chain of [Pyruvate dehydrogenase (acetyl-transferring)] kinase isozyme 3, mitochondrial (Q15120 whole entry): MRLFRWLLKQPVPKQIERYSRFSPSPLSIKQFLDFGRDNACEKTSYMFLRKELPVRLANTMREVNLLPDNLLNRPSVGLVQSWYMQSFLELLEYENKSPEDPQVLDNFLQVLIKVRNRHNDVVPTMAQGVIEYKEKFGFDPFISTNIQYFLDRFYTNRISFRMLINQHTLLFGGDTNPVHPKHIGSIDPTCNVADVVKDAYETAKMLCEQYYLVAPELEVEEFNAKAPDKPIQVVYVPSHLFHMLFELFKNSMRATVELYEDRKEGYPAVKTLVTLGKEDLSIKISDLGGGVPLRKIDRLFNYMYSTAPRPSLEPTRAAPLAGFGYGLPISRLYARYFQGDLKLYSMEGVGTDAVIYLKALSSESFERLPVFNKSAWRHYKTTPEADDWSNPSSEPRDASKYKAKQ
Chain of [Pyruvate dehydrogenase (acetyl-transferring)] kinase isozyme 1, mitochondrial (Q15118 whole entry): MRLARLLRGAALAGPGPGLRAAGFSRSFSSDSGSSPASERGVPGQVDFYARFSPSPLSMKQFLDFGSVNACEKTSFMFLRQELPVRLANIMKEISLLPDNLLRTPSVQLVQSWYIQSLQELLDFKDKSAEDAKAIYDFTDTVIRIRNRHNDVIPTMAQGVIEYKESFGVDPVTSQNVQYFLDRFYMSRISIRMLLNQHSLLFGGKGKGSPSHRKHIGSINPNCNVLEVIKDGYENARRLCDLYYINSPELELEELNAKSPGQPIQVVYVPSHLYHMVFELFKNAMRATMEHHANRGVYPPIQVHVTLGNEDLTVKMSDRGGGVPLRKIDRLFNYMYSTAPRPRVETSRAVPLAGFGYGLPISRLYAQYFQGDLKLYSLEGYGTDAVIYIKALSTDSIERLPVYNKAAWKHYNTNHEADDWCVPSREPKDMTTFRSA

Regarding `O=C1Cc2ccccc2N1` [OXINDOLE], the IC50 in assay [1] was 958 µM; in [2], more than 2000 µM. Further, the inhibition in [3] worked out at 29%.

With `c1cnc2[nH]c3c(C4CC4)cccc3c2c1`, the IC50 is 3.5 µM in assay [4] and more than 300 µM in [5].

Consider `CNC(=O)c1[nH]c2nc(C)nc(Cl)c2c1C`, for which the IC50 is 42.8 µM in [4] and more than 100 µM in [5].

Take `CNC(=O)c1[nH]c2nc(C)nc(Cl)c2c1Br`: the IC50 in assay [4] and in assay [5] was more than 30 µM throughout.

`CCc1cccc2c1NC(=O)C2(C)C`: the IC50 was 11 µM in assay [4] and more than 300 µM in assay [5].

Turning to `CCCc1[nH]c2nc(C)ncc2c1C`, the figures for the 50% inhibitory concentration (IC50) in [4] and in assay [5] were 14.7 µM and more than 30 µM, respectively.

Turning to `CCCc1[nH]c2nc(C)ncc2c1Br`, the results for the IC50 in assay [4] and in assay [5] were 2.2 µM and 12.4 µM, respectively.

In the case of `CNc1cccc2c1NC(=O)C2(C)C`, the IC50 in assay [4] amounted to 0.59 µM; in [5] it was 12.8 µM; in [6] it was 0.37 µM; in assay [7], 8.4 µM. Also, the inhibition came to 3.2% in [8], 14% in [9], 58% in assay [10] and 60% in assay [11].

On to `CCCc1[nH]c2nc(C)nc(Cl)c2c1C`, for which the 50% inhibitory concentration (IC50) in assay [4] was 9.9 µM; in assay [5], more than 30 µM.

Consider `CC1(C)C(=O)Nc2ccccc21`, for which the half-maximal inhibitory concentration (IC50) is 50.2 µM in [1], 890 µM in assay [2], 279 µM in assay [4] and more than 300 µM in assay [5].

Consider `CCCc1[nH]c2nc(C)ncc2c1Cl`, for which the figures for the half-maximal inhibitory concentration (IC50) in assay [4] and in assay [5] were 1.8 µM and 11 µM, respectively.

For the compound `CC1(C)C(=O)Nc2c(N)cccc21`, the 50% inhibitory concentration (IC50) in [4] and in [5] was more than 300 µM throughout.

As for `Cc1cnc2[nH]c3c(C4CC4)cccc3c2c1`, the IC50 amounted to 2 µM in assay [4] and 12 µM in assay [5].

`Cc1cnc2[nH]c3c(C4CC4)cccc3c2n1`: the IC50 in [4] was 0.71 µM; in assay [5], 5.9 µM; in assay [12], more than 300 µM.

Consider `C/C=C/c1[nH]c2nc(C)nc(Cl)c2c1Cl`, for which the IC50 is 1.5 µM in [4] and 8 µM in assay [5].

Consider `CCCc1[nH]c2nc(C)ncc2c1C#N`, for which the concentration for half-maximal inhibition (IC50) in assay [4] and in assay [5] was more than 30 µM each time.

Turning to `COC(=O)c1ccc(O)cc1O` [METHYL 2,4-DIHYDROXYBENZOATE], the half-inhibitory concentration (IC50) in assay [1] was 192 µM; in [2], 345 µM.

For the compound `CC1(C)C(=O)Nc2c(C3CC3)cccc21`, the half-maximal inhibitory concentration (IC50) was determined as 4.9 µM in [4] and 43.6 µM in assay [5].
